In general, inhibition refers to the change of the read-out against control, counted positive when it falls. As usually defined, the IC50 is the concentration that gives 50% inhibition. A lower IC50 goes with greater potency in that assay.

Assay [1] addresses Proto-oncogene tyrosine-protein kinase Src (Homo sapiens, UniProt P12931). The assay can be described thus: Inhibition of SRC.
Assay [2] has as its target Mitogen-activated protein kinase kinase kinase 8 (Homo sapiens) (UniProt P41279). Kind of assay: Inhibition of COT.
The target in assay [3] is Serine/threonine-protein kinase PLK1 (Homo sapiens) (UniProt P53350). The assay can be described thus: Inhibition of PLK1 up to 100 uM. In a few lines:
(§1)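 Run in HEPES-NaOH pH 7.5 with MgCl2, MnCl2, orthovanadate, DTT, PEG20000 and 1% DMSO at 30 °C for 80 min. IC50 from 10 concentrations, singlicate.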

Assay [4] concerns the target Receptor-type tyrosine-protein kinase FLT3 (Homo sapiens) (UniProt P36888). Kind of assay: Inhibition of FLT3 up to 100 uM.
Assay [5] addresses T1, Angiopoietin-1 receptor (Homo sapiens, UniProt Q02763). The assay can be described thus: Inhibition of TIE2.
In assay [6] the target is T2, Aurora kinase A (Homo sapiens) (UniProt O14965).
T2 sequence (whole entry): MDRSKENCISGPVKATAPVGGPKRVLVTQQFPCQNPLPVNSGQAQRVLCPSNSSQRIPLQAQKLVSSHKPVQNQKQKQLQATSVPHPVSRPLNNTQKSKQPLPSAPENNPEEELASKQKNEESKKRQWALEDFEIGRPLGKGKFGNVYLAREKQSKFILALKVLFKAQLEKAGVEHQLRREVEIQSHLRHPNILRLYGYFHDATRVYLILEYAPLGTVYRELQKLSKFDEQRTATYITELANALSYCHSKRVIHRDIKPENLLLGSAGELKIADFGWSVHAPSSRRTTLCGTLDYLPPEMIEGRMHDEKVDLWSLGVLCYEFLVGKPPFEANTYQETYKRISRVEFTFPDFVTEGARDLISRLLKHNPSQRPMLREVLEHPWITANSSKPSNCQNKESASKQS
The assay can be described thus: Inhibition of Aurora A up to 100 uM. In a few lines: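 Buffer was HEPES-NaOH pH 7.5 with MgCl2, MnCl2, vanadate, DTT, PEG20000 and 1% DMSO. Run 80 min at 30 °C, quenched with 2% H3PO4, NaCl-washed, then scintillation-counted. IC50 fitted from 10 concentrations tested once each.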

Assay [7] has as its target Insulin receptor (Homo sapiens) (UniProt P06213). Kind of assay: Inhibition of INSR up to 100 uM.
Assay [8] addresses T3, NUAK family SNF1-like kinase 1 (Homo sapiens) (UniProt O60285).
T3 sequence (whole entry): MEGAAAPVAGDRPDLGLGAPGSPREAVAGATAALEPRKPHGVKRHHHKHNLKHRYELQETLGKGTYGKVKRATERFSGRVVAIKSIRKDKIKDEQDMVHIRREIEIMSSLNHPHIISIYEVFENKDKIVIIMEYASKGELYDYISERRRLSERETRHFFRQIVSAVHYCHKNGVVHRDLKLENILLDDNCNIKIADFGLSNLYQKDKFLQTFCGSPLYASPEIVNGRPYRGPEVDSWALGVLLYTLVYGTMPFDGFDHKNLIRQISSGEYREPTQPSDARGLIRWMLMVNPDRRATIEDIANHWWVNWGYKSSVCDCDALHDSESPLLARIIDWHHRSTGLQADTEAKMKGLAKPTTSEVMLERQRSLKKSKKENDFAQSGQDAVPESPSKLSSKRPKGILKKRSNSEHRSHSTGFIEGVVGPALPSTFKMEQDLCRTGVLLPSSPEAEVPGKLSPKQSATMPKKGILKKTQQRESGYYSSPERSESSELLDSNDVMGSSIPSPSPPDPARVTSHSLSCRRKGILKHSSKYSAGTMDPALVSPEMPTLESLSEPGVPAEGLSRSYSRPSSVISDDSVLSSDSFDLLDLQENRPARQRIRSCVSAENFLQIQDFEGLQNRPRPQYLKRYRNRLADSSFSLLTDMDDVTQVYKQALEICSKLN
The assay can be described thus: Inhibition of ARK5 up to 100 uM.

Assay [9] has as its target RAC-alpha serine/threonine-protein kinase (Homo sapiens) (UniProt P31749). Kind of assay: Inhibition of AKT1 up to 100 uM. In a few lines: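 Radiometric kinase assay with recombinant AKT1 (50–400 ng) and GSK3(14-27) peptide substrate. Incubated 80 min at 30 °C, stopped with 2% H3PO4, washed with 0.9% NaCl. IC50 from 10 concentrations in singlicate.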
The target in assay [10] is Focal adhesion kinase 1 (Homo sapiens) (UniProt Q05397). Kind of assay: Inhibition of FAK up to 100 uM. In a few lines: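 Buffer: HEPES-NaOH pH 7.5, Mg2+/Mn2+, vanadate, DTT, PEG20000, 1% DMSO. Incubated 30 °C for 80 min, stopped with 2% H3PO4, washed, and scintillation-counted. IC50 from 10 concentrations in singlicate.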
Assay [11] deals with Casein kinase II subunit alpha (Homo sapiens) (UniProt P68400). Kind of assay: Inhibition of CK2alpha1. The procedure, abridged:
as §1

The target in assay [12] is Hepatocyte growth factor receptor (Homo sapiens) (UniProt P08581). The assay can be described thus: Inhibition of MET up to 100 uM.
The target in assay [13] is Serine/threonine-protein kinase N2 (Homo sapiens) (UniProt Q16513). Kind of assay: Inhibition of PRK2 at 10 uM.
In assay [14] the target is Mitogen-activated protein kinase 12 (Homo sapiens) (UniProt P53778). Kind of assay: Inhibition of SAPK3 at 10 uM.
In assay [15] the target is Glycogen synthase kinase-3 beta (Homo sapiens) (UniProt P49841). Kind of assay: Inhibition of GSK3-beta at 10 uM.
In assay [16] the target is Serine/threonine-protein kinase PAK 5 (Homo sapiens) (UniProt Q9P286). Kind of assay: Inhibition of human PAK5 at 10 uM.
The target in assay [17] is Dual specificity tyrosine-phosphorylation-regulated kinase 2 (Homo sapiens) (UniProt Q92630). The assay can be described thus: Inhibition of human DYRK2 at 10 uM.
Assay [18] deals with Proto-oncogene tyrosine-protein kinase LCK (Mus musculus) (UniProt P06240). Kind of assay: Inhibition of mouse LCK at 10 uM.
The target in assay [19] is Mitogen-activated protein kinase 9 (Homo sapiens) (UniProt P45984). Kind of assay: Inhibition of human JNK2 at 10 uM.
The target of assay [20] is MAP kinase-interacting serine/threonine-protein kinase 1 (Homo sapiens) (UniProt Q9BUB5). Kind of assay: Inhibition of MNK1 at 10 uM.
Assay [21] concerns the target Mitogen-activated protein kinase 13 (Homo sapiens) (UniProt O15264). Kind of assay: Inhibition of SAPK4 at 10 uM.
Assay [22] addresses Serine/threonine-protein kinase PAK 6 (Homo sapiens) (UniProt Q9NQU5). The assay can be described thus: Inhibition of human PAK6 at 10 uM.
The target in assay [23] is SRSF protein kinase 1 (Homo sapiens) (UniProt Q96SB4). Kind of assay: Inhibition of SRPK1 at 10 uM.
In assay [24] the test system is Ribosomal protein S6 kinase beta-1 (Homo sapiens), P23443 [T412E]. The assay can be described thus: Inhibition of S6K1 T412E mutant at 10 uM.
Assay [25] has as its target Serine/threonine-protein kinase B-raf (Homo sapiens, UniProt P15056, V600E). Kind of assay: Inhibition of BRAF V600E mutant.
The target of assay [26] is T1, Angiopoietin-1 receptor. The assay can be described thus: Inhibition of TIE2 up to 100 uM.

Structures are written as SMILES. The source made the active and inactive calls. The rule behind the calls is not given here.

Hepatocyte growth factor receptor (Homo sapiens), sequence (P08581 whole entry): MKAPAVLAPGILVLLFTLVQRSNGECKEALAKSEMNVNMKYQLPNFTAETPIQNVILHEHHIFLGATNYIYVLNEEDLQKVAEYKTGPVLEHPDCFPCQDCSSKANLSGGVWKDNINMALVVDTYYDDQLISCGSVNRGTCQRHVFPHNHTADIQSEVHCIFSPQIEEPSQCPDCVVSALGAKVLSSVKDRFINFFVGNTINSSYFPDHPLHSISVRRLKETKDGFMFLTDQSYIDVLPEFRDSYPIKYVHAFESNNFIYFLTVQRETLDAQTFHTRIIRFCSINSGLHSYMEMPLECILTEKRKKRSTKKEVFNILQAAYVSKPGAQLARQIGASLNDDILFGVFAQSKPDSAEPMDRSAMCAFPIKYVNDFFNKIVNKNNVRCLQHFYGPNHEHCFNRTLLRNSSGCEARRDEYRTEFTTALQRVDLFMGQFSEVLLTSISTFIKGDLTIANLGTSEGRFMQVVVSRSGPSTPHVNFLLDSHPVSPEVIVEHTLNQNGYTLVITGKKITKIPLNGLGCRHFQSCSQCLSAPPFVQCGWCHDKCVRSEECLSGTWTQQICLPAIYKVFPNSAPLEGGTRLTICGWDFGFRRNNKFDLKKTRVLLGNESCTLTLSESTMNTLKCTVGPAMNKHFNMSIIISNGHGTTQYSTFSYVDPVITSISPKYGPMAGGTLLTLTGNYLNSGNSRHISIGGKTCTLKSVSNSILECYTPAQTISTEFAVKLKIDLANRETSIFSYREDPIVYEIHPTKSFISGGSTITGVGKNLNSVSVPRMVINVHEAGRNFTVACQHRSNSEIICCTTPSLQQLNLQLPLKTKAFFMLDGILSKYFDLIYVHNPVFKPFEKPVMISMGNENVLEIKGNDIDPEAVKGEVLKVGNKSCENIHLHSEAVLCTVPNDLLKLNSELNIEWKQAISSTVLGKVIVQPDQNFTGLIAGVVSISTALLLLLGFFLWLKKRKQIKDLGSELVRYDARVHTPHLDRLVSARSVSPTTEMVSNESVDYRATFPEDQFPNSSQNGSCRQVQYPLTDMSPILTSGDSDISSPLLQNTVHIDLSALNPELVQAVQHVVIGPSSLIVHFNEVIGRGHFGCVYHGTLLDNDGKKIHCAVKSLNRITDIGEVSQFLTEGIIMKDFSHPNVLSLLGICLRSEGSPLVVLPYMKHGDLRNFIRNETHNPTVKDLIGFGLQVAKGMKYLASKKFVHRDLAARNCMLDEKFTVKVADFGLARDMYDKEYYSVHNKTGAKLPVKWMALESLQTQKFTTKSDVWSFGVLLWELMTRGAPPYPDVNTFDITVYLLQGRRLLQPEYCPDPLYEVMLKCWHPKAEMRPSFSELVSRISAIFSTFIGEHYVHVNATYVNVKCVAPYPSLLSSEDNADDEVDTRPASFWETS
Proto-oncogene tyrosine-protein kinase Src, sequence (P12931 2-536 limits assumed): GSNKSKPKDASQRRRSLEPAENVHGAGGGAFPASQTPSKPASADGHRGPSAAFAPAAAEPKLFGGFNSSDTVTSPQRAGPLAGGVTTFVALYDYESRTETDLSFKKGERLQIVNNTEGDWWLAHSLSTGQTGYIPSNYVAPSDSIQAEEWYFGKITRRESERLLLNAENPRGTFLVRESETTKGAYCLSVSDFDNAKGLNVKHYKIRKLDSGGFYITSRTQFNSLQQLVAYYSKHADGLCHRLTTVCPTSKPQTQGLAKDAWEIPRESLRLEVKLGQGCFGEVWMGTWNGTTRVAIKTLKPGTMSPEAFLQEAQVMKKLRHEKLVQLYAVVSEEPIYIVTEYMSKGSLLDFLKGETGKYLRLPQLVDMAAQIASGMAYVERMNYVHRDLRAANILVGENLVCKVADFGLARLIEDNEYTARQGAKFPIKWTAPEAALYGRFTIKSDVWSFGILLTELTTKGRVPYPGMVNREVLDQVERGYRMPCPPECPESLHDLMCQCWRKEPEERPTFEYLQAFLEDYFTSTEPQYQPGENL
Mitogen-activated protein kinase kinase kinase 8 (Homo sapiens), sequence (P41279 whole entry): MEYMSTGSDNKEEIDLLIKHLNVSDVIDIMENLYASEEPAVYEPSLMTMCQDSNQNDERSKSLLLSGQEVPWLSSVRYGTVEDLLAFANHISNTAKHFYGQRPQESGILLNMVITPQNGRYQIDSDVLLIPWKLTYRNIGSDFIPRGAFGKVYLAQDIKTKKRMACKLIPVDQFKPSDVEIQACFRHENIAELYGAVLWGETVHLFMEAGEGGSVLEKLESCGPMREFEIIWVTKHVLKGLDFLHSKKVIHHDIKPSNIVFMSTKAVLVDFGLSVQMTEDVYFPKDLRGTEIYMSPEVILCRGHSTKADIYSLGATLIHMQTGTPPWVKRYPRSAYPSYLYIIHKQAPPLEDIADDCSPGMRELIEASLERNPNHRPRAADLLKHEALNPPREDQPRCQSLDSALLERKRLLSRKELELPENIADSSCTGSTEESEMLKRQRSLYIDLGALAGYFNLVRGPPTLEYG
RAC-alpha serine/threonine-protein kinase (Homo sapiens), sequence (P31749 whole entry): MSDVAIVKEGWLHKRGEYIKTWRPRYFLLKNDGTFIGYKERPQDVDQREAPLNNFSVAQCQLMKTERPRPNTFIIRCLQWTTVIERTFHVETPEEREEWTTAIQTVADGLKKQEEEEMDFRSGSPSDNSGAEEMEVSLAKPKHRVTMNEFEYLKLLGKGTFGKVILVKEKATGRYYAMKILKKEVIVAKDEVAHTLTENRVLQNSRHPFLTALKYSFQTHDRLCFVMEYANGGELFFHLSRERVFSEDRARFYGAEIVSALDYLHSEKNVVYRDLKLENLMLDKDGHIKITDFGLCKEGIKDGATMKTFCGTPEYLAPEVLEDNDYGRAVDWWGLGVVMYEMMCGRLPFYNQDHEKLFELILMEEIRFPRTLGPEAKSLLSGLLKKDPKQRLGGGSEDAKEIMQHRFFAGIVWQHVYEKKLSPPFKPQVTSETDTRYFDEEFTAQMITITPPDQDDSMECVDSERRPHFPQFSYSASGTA
Focal adhesion kinase 1 (Homo sapiens), sequence (Q05397 2-1052 limits assumed): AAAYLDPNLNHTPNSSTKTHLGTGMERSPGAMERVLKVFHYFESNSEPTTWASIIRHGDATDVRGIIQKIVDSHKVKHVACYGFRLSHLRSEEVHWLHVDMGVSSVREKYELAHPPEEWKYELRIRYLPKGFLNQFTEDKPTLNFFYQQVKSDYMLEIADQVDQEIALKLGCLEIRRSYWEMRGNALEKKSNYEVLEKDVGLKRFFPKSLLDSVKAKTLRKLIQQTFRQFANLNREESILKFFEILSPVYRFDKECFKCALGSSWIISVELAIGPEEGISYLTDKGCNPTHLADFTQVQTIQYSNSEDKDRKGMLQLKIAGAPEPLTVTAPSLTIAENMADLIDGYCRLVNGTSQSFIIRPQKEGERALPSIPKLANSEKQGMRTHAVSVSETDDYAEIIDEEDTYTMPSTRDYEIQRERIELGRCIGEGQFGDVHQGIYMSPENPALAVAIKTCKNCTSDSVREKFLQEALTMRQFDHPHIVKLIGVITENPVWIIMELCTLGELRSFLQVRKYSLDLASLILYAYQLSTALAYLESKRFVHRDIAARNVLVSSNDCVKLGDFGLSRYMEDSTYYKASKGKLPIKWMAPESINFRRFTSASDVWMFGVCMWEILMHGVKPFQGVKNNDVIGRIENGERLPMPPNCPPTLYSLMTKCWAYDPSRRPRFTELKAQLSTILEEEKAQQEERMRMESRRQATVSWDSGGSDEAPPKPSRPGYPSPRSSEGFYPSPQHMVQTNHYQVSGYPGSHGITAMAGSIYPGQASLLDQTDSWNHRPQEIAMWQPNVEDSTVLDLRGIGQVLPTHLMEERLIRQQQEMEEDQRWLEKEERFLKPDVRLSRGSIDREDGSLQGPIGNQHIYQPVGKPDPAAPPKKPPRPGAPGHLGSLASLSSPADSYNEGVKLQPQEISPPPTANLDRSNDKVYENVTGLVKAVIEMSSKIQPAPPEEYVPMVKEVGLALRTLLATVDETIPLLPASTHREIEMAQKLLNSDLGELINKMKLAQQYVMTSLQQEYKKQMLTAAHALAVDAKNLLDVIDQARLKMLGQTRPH
Casein kinase II subunit alpha (Homo sapiens), sequence (P68400 whole entry, looked up): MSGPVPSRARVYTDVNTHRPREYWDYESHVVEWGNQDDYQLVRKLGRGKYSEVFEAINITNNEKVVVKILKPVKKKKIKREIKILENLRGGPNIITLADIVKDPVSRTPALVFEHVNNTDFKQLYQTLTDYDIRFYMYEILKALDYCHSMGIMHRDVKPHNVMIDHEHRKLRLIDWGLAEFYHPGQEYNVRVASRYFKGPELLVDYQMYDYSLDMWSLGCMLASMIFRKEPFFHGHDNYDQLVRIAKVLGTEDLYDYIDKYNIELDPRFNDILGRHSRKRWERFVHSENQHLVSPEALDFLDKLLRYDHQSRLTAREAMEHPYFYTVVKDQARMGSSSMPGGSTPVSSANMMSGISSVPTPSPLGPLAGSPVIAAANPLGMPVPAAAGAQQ
Serine/threonine-protein kinase PLK1 (Homo sapiens), sequence (P53350 whole entry): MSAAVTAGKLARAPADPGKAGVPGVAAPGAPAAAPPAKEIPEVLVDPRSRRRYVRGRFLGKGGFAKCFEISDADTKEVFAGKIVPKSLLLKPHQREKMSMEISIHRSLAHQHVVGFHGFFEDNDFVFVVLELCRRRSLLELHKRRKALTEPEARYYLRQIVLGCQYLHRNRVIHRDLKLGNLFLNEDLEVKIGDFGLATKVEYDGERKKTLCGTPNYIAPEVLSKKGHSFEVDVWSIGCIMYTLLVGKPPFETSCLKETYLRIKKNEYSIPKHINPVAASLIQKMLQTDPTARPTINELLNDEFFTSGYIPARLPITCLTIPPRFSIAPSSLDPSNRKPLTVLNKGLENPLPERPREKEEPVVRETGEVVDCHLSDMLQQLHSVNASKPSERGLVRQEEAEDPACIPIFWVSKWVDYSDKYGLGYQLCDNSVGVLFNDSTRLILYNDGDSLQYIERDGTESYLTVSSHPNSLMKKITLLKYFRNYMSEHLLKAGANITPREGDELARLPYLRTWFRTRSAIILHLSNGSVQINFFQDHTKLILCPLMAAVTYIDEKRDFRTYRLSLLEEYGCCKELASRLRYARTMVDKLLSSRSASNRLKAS

With `CN(C)c1ncnc2c1ncn2CC(=O)c1c[nH]c2ccccc12`, the inhibition result (in assay [1]; in [2]; in [3]; in assay [4]; on Angiopoietin-1 receptor [5]; in assay [6]) was “inactive” each time. The inhibition entry in assay [7], in assay [8], in assay [9], in [10], in [11] and in assay [12] was “inactive” each time.
For the compound `Nc1ncnc2ncn(CC(=O)c3ccccc3)c12`, the inhibition result (in assay [1]; in assay [2]; in assay [3]; in [4]; on Angiopoietin-1 receptor [5]; in assay [6]) was “inactive” each time. Also, the inhibition entry in [7], in assay [8], in [9], in assay [10], in [11] and in assay [12] was “inactive” throughout.
As to `Nc1ncnc2c1ncn2CC(=O)c1cccnc1`, in assay [1], the IC50 is 75 µM. For the same compound, the inhibition entry (in assay [2]; in assay [3]; in assay [4]; at Angiopoietin-1 receptor [5]; in assay [6]; in assay [7]) was “inactive” each time. Moreover, the inhibition result in assay [8], in [9], in assay [10], in assay [11] and in assay [12] was “inactive” in each case.
Take `Nc1ncnc2c1ncn2CC(=O)c1ccccn1`: the inhibition result (in assay [1]; in assay [2]; in assay [3]; in assay [4]; on Angiopoietin-1 receptor [5]; in [6]) was “inactive” each time. The inhibition result in assay [7], in assay [8], in [9], in [10], in [11] and in [12] was “inactive” throughout.
`COc1ncnc2ncn(CC(=O)c3ccccc3)c12`: the inhibition result (in assay [1]; in assay [2]; in assay [3]; in [4]; on Angiopoietin-1 receptor [5]; in assay [6]) was “inactive” throughout. The inhibition entry in [7], in assay [8], in [9], in assay [10], in assay [11] and in [12] was “inactive” in each case.
`Nc1ncnc2ncn(CC(=O)c3c[nH]c4ccccc34)c12`: the inhibition entry in [13], in [14], in assay [2], in assay [15], in [16] and in assay [3] was “inactive” throughout. Further, the inhibition entry in [4], in assay [17], in [18], in assay [6], in assay [19] and in assay [7] was “inactive” throughout. Besides, the inhibition result in assay [8], in assay [20], in assay [9], in assay [21], in assay [10] and in assay [11] was “inactive” each time. Moreover, the inhibition result in assay [22], in assay [23], in assay [24] and in [12] was “inactive” each time. Moreover, the IC50 on Angiopoietin-1 receptor [5] is 95 µM.
Regarding `Nc1ncnc2c1ncn2CC(=O)c1c[nH]c2ccccc12`, the inhibition entry in assay [1], in [2], in assay [3], in assay [4], in assay [6] and in assay [7] was “inactive” each time. The inhibition result in [8], in [9], in assay [10], in assay [11] and in assay [12] was “inactive” throughout. For the same compound, the IC50 came to 85 µM against Angiopoietin-1 receptor [5] and 82 µM in assay [25]. In [20], this compound returned an inhibition of 73%.
For the compound `Nc1ncnc2c1ncn2CC(=O)c1ccccc1`, the inhibition result (in assay [2]; on Angiopoietin-1 receptor [26]; in assay [3]; in [4]; in assay [6]; in [7]) was “inactive” in each case. Also, the inhibition entry in assay [8], in [9], in assay [10], in assay [11] and in [12] was “inactive” throughout.
For `COc1ncnc2c1ncn2CC(=O)c1ccccc1`, the inhibition result (in assay [1]; in assay [2]; in [3]; in assay [4]; on Angiopoietin-1 receptor [5]; in [6]) was “inactive” each time. For the same compound, the inhibition result in assay [7], in assay [8], in assay [9], in assay [10], in assay [11] and in [12] was “inactive” each time.
